This note sets out measurements from ChEMBL document CHEMBL1275334, “5-Piperazinyl-3-sulfonylindazoles as potent and selective 5-hydroxytryptamine-6 antagonists” (J Med Chem, 2010).

For data set [1], the target named is D(2) dopamine receptor (Homo sapiens, UniProt P14416). As to the kind of experiment: Displacement of [3H]LSD from human cloned dopamine D2 receptor expressed in human HeLa cells. The format is cell-based. A general note: In a radioligand displacement assay an active substance lowers the binding of a labelled ligand.
Chain of D(2) dopamine receptor (P14416 whole entry): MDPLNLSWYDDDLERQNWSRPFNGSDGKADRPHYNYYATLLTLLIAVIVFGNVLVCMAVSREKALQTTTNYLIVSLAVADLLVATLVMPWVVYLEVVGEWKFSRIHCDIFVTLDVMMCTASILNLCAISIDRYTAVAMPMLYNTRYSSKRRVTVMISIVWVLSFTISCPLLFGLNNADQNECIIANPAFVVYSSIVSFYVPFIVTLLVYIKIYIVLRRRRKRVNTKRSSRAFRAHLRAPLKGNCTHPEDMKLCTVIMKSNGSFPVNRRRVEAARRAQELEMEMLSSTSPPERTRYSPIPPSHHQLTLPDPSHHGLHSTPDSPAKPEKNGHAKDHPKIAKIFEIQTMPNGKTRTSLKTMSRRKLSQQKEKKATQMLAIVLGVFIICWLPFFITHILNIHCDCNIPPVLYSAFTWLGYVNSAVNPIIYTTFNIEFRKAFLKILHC
In data set [2] the target is 5-hydroxytryptamine receptor 7 (Homo sapiens, UniProt P34969). Nature of the data set: Displacement of [3H]LSD from human cloned 5HT7 receptor expressed in human HeLa cells. It is filed as cell-based.
Chain of 5-hydroxytryptamine receptor 7 (P34969 whole entry): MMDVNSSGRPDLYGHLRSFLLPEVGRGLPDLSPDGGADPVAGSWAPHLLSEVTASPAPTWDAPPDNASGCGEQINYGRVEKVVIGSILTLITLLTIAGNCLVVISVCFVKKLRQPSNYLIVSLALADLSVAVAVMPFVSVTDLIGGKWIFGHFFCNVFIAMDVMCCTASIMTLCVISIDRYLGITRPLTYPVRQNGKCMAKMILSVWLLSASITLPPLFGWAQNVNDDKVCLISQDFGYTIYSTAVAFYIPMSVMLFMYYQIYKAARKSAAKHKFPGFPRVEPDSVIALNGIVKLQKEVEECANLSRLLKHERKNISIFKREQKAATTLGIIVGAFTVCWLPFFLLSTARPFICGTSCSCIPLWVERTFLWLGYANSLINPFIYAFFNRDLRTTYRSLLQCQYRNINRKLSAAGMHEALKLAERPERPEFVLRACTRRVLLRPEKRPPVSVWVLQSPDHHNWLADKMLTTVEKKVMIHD
Data set [3] in a line: Ratio of drug level in brain to plasma in dog at 10 mg/kg, po. The format is ADME, organism-based, Canis lupus familiaris. Further details: dose 10 mg/kg, route oral. Conditions: read-out: BPR.
Data set [4] in a line: Oral bioavailability in dog at 10 mg/kg. It is filed as ADME, organism-based, Canis lupus familiaris. Conditions: in vivo.
The nature of data set [5]: Protein binding in rat brain at 10 mg/kg, po. To be noted: read-out: PPB (converted). Further details: dose 10 mg/kg, route oral. It is filed as ADME, organism-based.
The target of data set [6] is T1, 5-hydroxytryptamine receptor 6 (Homo sapiens, UniProt P50406). As to the kind of experiment: Antagonist activity at human cloned 5HT6 receptor expressed in human HeLa cells by cyclase assay. It is filed as functional, cell-based.
T1 sequence (P50406 whole entry): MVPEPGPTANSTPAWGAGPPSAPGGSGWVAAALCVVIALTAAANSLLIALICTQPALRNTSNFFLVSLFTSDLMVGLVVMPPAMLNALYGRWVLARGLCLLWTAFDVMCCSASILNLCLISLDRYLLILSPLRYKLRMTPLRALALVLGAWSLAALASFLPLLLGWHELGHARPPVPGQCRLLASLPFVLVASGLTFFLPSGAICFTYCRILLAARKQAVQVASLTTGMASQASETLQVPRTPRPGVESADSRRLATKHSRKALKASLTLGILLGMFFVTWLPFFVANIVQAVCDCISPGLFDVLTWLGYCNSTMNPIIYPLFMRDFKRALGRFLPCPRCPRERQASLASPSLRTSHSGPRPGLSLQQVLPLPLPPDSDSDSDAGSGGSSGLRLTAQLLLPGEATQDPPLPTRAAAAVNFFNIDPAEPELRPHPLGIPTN
Data set [7] addresses T2, 5-hydroxytryptamine receptor 2C (Homo sapiens, UniProt P28335).
T2 sequence (P28335 whole entry): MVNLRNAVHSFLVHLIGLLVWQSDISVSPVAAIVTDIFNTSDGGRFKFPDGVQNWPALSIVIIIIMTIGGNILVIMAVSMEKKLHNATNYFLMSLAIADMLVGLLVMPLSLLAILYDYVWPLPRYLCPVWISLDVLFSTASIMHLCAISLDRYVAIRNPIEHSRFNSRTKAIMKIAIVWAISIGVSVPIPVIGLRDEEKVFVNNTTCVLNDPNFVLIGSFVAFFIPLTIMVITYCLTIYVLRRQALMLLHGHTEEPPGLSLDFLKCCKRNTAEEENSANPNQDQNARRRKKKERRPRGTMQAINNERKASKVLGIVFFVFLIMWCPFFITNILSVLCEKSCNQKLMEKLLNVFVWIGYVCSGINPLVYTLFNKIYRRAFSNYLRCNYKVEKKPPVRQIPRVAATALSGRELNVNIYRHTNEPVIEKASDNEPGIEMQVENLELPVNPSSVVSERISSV
As to the kind of experiment: Displacement of [3H]LSD from human cloned 5HT2C receptor expressed in human HeLa cells. The format is cell-based.

The target of data set [8] is 5-hydroxytryptamine receptor 1D (Homo sapiens, UniProt P28221). As to the kind of experiment: Displacement of [3H]LSD from human cloned 5HT1D receptor expressed in human HeLa cells. It is filed as cell-based.
Chain of 5-hydroxytryptamine receptor 1D (P28221 whole entry): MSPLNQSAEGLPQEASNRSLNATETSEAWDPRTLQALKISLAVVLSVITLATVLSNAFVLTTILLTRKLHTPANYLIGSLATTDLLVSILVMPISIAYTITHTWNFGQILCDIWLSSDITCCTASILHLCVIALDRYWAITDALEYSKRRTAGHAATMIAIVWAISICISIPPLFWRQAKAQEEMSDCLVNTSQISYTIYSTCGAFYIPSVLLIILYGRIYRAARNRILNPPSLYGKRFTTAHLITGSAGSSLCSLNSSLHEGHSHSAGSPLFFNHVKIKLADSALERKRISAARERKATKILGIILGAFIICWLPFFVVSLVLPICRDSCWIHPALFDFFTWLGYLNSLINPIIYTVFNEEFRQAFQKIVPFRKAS
For data set [9], the system named is Rattus norvegicus. As to the kind of experiment: Enhancement of memory in po dosed rat measured after 48 hrs delay by novel object recognition test. It is filed as functional, organism-based.
Data set [10] deals with Rattus norvegicus. As to the kind of experiment: Inhibition of scopolamine-induced memory deficit in po dosed rat by novel object recognition test. It is filed as functional. Conditions: read-out: MED.
Data set [11] is described as follows: Ratio of drug level in brain to plasma in rat at 10 mg/kg, po. The format is ADME, organism-based. Further details: dose 10 mg/kg, route oral. To be noted: read-out: BPR.
Data set [12] has as its system Rattus norvegicus. Nature of the data set: Enhancement of memory in po dosed rat assessed as minimum effective dose measured after 48 hrs delay by novel object recognition test. It is filed as functional. Conditions: read-out: MED.
In data set [13] the target is T3, 5-hydroxytryptamine receptor 2B (Homo sapiens, UniProt P41595). As to the kind of experiment: Displacement of [3H]LSD from human cloned 5HT2B receptor expressed in human HeLa cells. It is filed as cell-based.
T3 sequence (P41595 whole entry): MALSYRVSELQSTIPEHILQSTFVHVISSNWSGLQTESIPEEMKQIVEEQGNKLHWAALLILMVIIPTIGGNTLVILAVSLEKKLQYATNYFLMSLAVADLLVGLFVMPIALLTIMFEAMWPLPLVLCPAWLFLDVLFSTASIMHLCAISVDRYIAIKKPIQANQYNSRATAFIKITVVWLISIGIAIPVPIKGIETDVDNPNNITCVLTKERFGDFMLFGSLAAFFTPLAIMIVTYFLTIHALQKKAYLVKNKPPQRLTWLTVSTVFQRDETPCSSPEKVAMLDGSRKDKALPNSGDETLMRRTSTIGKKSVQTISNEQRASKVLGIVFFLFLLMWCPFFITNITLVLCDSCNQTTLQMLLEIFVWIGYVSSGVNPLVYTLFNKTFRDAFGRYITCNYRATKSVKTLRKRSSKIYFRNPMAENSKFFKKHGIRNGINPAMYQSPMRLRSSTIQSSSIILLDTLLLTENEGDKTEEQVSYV
The target in data set [14] is 5-hydroxytryptamine receptor 1B (Homo sapiens, UniProt P28222). Nature of the data set: Displacement of [3H]LSD from human cloned 5HT1B receptor expressed in human HeLa cells. It is filed as cell-based.
Chain of 5-hydroxytryptamine receptor 1B (P28222 whole entry): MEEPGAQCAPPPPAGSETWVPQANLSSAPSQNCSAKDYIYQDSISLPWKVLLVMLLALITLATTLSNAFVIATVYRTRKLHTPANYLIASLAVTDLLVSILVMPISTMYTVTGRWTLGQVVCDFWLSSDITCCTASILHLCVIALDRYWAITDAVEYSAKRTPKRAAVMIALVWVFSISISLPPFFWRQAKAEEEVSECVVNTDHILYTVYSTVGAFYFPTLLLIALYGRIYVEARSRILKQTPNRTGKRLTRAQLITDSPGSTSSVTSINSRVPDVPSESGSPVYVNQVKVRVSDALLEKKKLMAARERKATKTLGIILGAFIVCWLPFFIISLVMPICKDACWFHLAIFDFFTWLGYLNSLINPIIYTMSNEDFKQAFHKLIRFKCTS
A short description of data set [15]: Plasma protein binding in rat at 10 mg/kg, po. The format is ADME, organism-based. Further details: dose 10 mg/kg, route oral. Conditions: read-out: PPB (converted).
Data set [16] has as its system Rattus norvegicus. As to the kind of experiment: Induction of glutamate release in hippocampus of rat at 10 mg/kg, po. It is filed as functional, organism-based. Also on record: dose 10 mg/kg.
For data set [17], the target named is T4, Alpha-2A adrenergic receptor (Homo sapiens, UniProt P08913).
T4 sequence (P08913 whole entry): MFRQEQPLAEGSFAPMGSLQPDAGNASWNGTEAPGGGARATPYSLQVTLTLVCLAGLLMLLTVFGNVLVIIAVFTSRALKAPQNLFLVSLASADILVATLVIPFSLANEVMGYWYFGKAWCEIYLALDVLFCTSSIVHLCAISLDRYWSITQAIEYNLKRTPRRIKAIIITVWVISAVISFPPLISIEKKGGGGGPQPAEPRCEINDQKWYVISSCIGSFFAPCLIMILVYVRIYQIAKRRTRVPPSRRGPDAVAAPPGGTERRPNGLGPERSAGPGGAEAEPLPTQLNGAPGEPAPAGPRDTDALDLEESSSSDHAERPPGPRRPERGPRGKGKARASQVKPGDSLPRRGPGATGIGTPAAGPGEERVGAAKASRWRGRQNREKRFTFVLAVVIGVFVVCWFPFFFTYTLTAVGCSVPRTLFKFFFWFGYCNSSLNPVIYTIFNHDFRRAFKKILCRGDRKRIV
Nature of the data set: Displacement of [3H]LSD from human cloned alpha2A adrenergic receptor expressed in human HeLa cells. The format is cell-based.

Data set [18] addresses T1, 5-hydroxytryptamine receptor 6. Nature of the data set: Antagonist activity at human cloned 5HT6 receptor expressed in human HeLa cells by cyclase assay relative to control. It is filed as functional, cell-based.
Data set [19] is described as follows: Solubility of the compound in water. It is filed as physicochemical.
For data set [20], the system named is Rattus norvegicus. As to the kind of experiment: Induction of acetylcholine release in hippocampus of rat at 10 mg/kg, po. It is filed as functional, organism-based. Also on record: dose 10 mg/kg.
Data set [21] can be described thus: Oral bioavailability in rat at 10 mg/kg. The format is ADME, organism-based. Conditions: in vivo.
The target of data set [22] is T3, 5-hydroxytryptamine receptor 2B. Nature of the data set: Agonist activity at human recombinant 5HT2B receptor expressed in CHOK1 cells at 0.0001 to 10 uM by FLIPR assay. It is filed as functional, cell-based. Conditions: CHO-K1.
Data set [23] deals with T5, 5-hydroxytryptamine receptor 1A (Homo sapiens, UniProt P08908).
T5 sequence (P08908 whole entry): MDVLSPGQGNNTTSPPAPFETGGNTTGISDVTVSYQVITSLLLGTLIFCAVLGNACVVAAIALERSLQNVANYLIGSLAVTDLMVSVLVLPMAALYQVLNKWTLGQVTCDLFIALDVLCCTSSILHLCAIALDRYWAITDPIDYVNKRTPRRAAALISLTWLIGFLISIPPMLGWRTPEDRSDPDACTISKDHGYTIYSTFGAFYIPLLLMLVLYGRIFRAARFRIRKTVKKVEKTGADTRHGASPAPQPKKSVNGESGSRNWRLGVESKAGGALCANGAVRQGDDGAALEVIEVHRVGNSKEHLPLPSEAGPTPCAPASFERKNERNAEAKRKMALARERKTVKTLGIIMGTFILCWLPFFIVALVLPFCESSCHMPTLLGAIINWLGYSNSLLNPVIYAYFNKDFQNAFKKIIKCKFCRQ
As to the kind of experiment: Displacement of [3H]LSD from human cloned 5HT1A receptor expressed in human HeLa cells. The format is cell-based.

The target of data set [24] is T1, 5-hydroxytryptamine receptor 6. Nature of the data set: Displacement of [3H]LSD from human cloned 5HT6 receptor expressed in human HeLa cells. It is filed as cell-based. A digest of the protocol: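 Radioligand displacement of [3H]LSD from cloned human 5-HT6 receptor stably expressed in HeLa cells. All test substances were used as HCl salts. Ki was determined in triplicate.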

pIC50, pKi: −log10 of the molar value. Calls of active or inactive are those of the source. The calls are words filed in the database; no cut-off is given here.

By pKi is commonly meant the negative decadic logarithm of the Ki, by convention in mol/L. One may read the bioavailability as the share of a dose that reaches the circulation, judged against a reference dose that is usually intravenous. Usually pIC50 stands for the negative decadic logarithm of the IC50, by convention in mol/L. A low value points to a large IC50. For orientation: solubility means the concentration that dissolves in the medium under given conditions. Higher therefore signals a readily soluble substance.

With `O=S(=O)(c1cccc2ccccc12)c1n[nH]c2ccc(N3CCNCC3)cc12`, the pKi in data set [1] is below 5.30; in [2], 5.81; in data set [7] it was below 5.30; in data set [8] it was below 5.30; in [13], 6.63; in data set [14], below 5.30. Also, the pKi in [17] is below 5.30; in data set [23] it was 6.24. Also, the Kp in data set [3] and in data set [11] was below 0.2 in each case. In addition, the bioavailability in data set [4] and in [21] was above 20% throughout. The fraction unbound in data set [5] and in [15] was 0.2 in each case. In data set [6], this molecule showed a pIC50 of 7.89. Further, the Activity entry in [9] is “Dose-dependent effect”. Besides, the minimal effective dose in data set [10] is 0.03 mg/kg; in data set [12], 3 mg/kg. Moreover, the result in [16] and in data set [20] was Active. For the same molecule, in data set [18], the Imax stood at 100%. The molecule further yielded a solubility in data set [19] above 100 µg/mL. In addition, the outcome in data set [22] was inactive.

Turning to `O=S(=O)(c1cccc2ccccc12)c1nn(Cc2ccccc2)c2ccc(N3CCNCC3)cc12`, the pKi was 6.22 in [1]; below 5.30 in data set [2]; 5.97 in [7]; below 5.30 in [8]; 6.85 in [13]; below 5.30 in [14]. In addition, the pKi in data set [17] and in [23] was below 5.30 throughout. For the same molecule, in data set [11], the Kp is above 0.5. In addition, the Imax in [18] is 100%. The same molecule had a bioavailability in data set [21] above 50%. Besides, the outcome in [22] was inactive.

Regarding `CN1CCN(c2ccc3[nH]nc(S(=O)(=O)c4cccc5ccccc45)c3c2)CC1`, the pKi is 6.48 in data set [1]; 6.24 in data set [2]; below 5.30 in [7]; below 5.30 in data set [8]; 8.80 in data set [24]; 6.22 in [13]. Besides, the pKi in data set [14], in data set [17] and in [23] was below 5.30 in each case. For the same molecule, the pIC50 in [6] was 8.10. The molecule further had an Imax in [18] of 100%. Also, the bioavailability in data set [21] was determined as 5%. In data set [22], the result was inactive.
